Experimental data gathered from unrelated publications.
Lines come from different studies, so protocols differ.
KIT D816V: Mast/stem cell growth factor receptor Kit (KIT, Homo sapiens, UniProt P10721, D816V)
KIT L576P: Mast/stem cell growth factor receptor Kit (KIT, Homo sapiens, UniProt P10721, L576P)
KIT D816H: Mast/stem cell growth factor receptor Kit (KIT, Homo sapiens, UniProt P10721, D816H)
KIT V559D/V654A: Mast/stem cell growth factor receptor Kit (KIT, Homo sapiens, UniProt P10721, V559D/V654A)
KIT: Mast/stem cell growth factor receptor Kit (KIT, Homo sapiens, UniProt P10721)
KIT autoinhibited: Mast/stem cell growth factor receptor Kit, autoinhibited (KIT, Homo sapiens, UniProt P10721)
KIT V559D: Mast/stem cell growth factor receptor Kit (KIT, Homo sapiens, UniProt P10721, V559D)
KIT A829P: Mast/stem cell growth factor receptor Kit (KIT, Homo sapiens, UniProt P10721, A829P)

Structure (SMILES) | target | test | setting | remaining binding
O=C(NCCCN1CCOCC1)c1ccc(Nc2ncc(Cl)c(-c3ccc(Cl)s3)n2)cc1 | KIT D816V | binding, competition with immobilised ligand | 1 µM | 26%
CNC(=O)[C@@H]1CC[C@@H](n2c(-c3ccc4cnccc4c3)nc3ccc(C(=O)NCc4cccc(C(N)=O)c4)cc32)C1 | KIT L576P | binding, competition with immobilised ligand | 1 µM | 99%
CN(C)c1ncc(F)c(-c2cnn3ncccc23)n1 | KIT D816H | binding | 1 µM | 72%
c1cncc(-c2cccc(Nc3nccc(NC4CCCCC4)n3)c2)c1 | KIT V559D/V654A | binding, competition with immobilised ligand | 10 µM | 43%
Cc1nc(C2CCN(C(=O)c3ccc(OC(F)(F)F)cc3N)CC2)c2ncc(N3CCN(C)CC3)cc2n1 | KIT L576P | cell-free assay, competition with immobilised ligand | 1 µM | 87%
Cc1cnc(Nc2ccc(C(=O)N3CCC(N4CCCC4)CC3)cc2)nc1-c1cc2ccccc2s1 | KIT V559D/V654A | binding, competition with immobilised ligand | 1 µM | 29%
CCN1CCN(Cc2ccc(C(=O)Nc3ccc(C)c(Oc4ccc5c(c4)CC(=O)N5)c3)cc2C(F)(F)F)CC1 | Mast/stem cell growth factor receptor Kit (KIT, Homo sapiens, UniProt P10721, T670I/V559D) | binding, competition with immobilised ligand | 1 µM | 58%
O=C(NC[C@@H]1[C@H]2CN(C(=O)OCc3cc(C(F)(F)F)cc(C(F)(F)F)c3)C[C@@H]12)c1ccc2[nH]nnc2c1 | KIT | cell-free assay, competition with immobilised ligand | 1 µM | 89%
O=C(NCC1CCOCC1)c1n[nH]cc1NC(=O)c1c(F)cccc1F | KIT D816H | binding, competition with immobilised ligand | 1 µM | 69%
F[C@@H]1CCN(c2nccc(-c3cnn4ncccc34)n2)C1 | KIT autoinhibited | binding | 1 µM | 100%
CN1CCN(c2ccc(Nc3nccc(-c4cccc([N+](=O)[O-])c4)n3)cc2C(F)(F)F)CC1 | KIT V559D | binding | 10 µM | 0%
CNC(=O)c1ccc(Nc2ncc(C(F)(F)F)c(NCc3nccnc3N(C)S(C)(=O)=O)n2)cc1 | KIT L576P | cell-free assay, competition with immobilised ligand | 0.1 µM | 86%
COc1cnc(Nc2cccc(S(N)(=O)=O)c2)nc1N1CCN(c2ccccc2)C(=O)C1 | KIT | binding, competition with immobilised ligand | 1 µM | 98%
COc1cccc(CNC(=O)c2nc3scc(COCc4ccc(C(=O)O)cc4)c3c(=O)[nH]2)c1 | KIT D816V | cell-free assay, competition with immobilised ligand | 1 µM | 100%
Cc1cnn2ncc(-c3ccnc(N(C)C)n3)c2c1 | KIT D816H | binding | 1 µM | 83%
COc1ccc2cc(OCC3(C(=O)O)CN(C(=O)c4ccc(F)cc4)C3)ccc2c1 | KIT L576P | cell-free assay, competition with immobilised ligand | 1 µM | 100%
O=C(NCCCN1CCOCC1)c1ccc(Nc2nccc(-c3cc4ccccc4s3)n2)cc1 | KIT | binding, competition with immobilised ligand | 1 µM | 63%

Structure (SMILES) | target | test | setting | remaining binding
CN(c1nccc(-c2cnn3ncccc23)n1)C1CC1 | KIT A829P | binding | 1 µM | 88%
Cc1cc(-n2nc(Cc3cc(F)cc(C(F)(F)F)c3)nc2C)ccc1C(N)=O | KIT A829P | cell-free assay, competition with immobilised ligand | 1 µM | 100%
O=C(c1ccc(Nc2ncc(Cl)c(-c3ccc(Cl)s3)n2)cc1)N1CCC(N2CCCC2)CC1 | KIT L576P | binding, competition with immobilised ligand | 1 µM | 1.4%
Nc1ncc2c(n1)-c1c([nH]c3ccc(C#CC4CC4)cc13)CCCC2 | KIT A829P | binding, competition with immobilised ligand | 1 µM | 72%
O=C(Nc1c[nH]nc1C(=O)NC1CCNCC1)c1cc(F)cc(F)c1 | KIT D816H | binding, competition with immobilised ligand | 1 µM | 100%
O=c1nc(-c2ccccn2)sc2ccccc12 | KIT A829P | binding, competition with immobilised ligand | 1 µM | 100%
N[C@@H]1CCN(c2nccc(-c3cnn4ncccc34)n2)C1 | KIT | binding | 1 µM | 95%
COc1ncc2cc3ccccc3nc2c1C#N | KIT autoinhibited | cell-free assay, competition with immobilised ligand | 5 µM | 98%
C[C@@H](c1ccc(-n2cnc3c(N)ncnc32)cc1)N1CCc2nn(C)c(Cc3ccccc3)c2C1=O | KIT D816H | binding, competition with immobilised ligand | 0.1 µM | 64%
O=C(c1ccc(Nc2ncc(Cl)c(-c3cc4ccccc4s3)n2)cc1)N1CCC(N2CCCC2)CC1 | KIT V559D | binding, competition with immobilised ligand | 1 µM | 6.6%
O=C(NS(=O)(=O)c1ccc(NCC2CCOCC2)c([N+](=O)[O-])c1)c1ccc(N2CCN(Cc3ccc(C(F)(F)F)cc3-c3ccc(Cl)cc3)CC2)cc1Oc1cnc2[nH]ccc2c1 | KIT V559D | cell-free assay, competition with immobilised ligand | 1 µM | 100%
CN1CCN(c2ccc(Nc3nccc(-c4ccccc4)n3)cc2C(F)(F)F)CC1 | KIT V559D | binding | 10 µM | 0.05%
C[C@H]1CCN(c2nccc(-c3cnn4ncccc34)n2)C1 | KIT V559D/V654A | binding | 1 µM | 79%
COc1cnc(Nc2cccc(S(N)(=O)=O)c2)nc1N1CCN(c2ccccc2)CC1 | KIT autoinhibited | binding, competition with immobilised ligand | 1 µM | 90%
C=CC(=O)N1CCC(C(=O)NCC(=O)N2CCN(c3nc(-c4cnc(N)nc4C(F)F)nc(N4CCOCC4)n3)CC2)CC1 | KIT autoinhibited | binding, competition with immobilised ligand | 1 µM | 35%
CN(C)c1nccc(-c2cnn3ncccc23)n1 | KIT L576P | binding | 1 µM | 100%
O=C(c1ccc(Nc2nccc(-c3cc4ccccc4s3)n2)cc1)N1CCC(N2CCCC2)CC1 | KIT | binding, competition with immobilised ligand | 1 µM | 53%
